# OX1R antag-1 – OX1R (HCRTR1) antagonists, primary screen, fluorescence, CHO/OX1R cells, Fluo-8 calcium, orexin A. Fluo-8 calcium fluorescence. hit rate 0.43% among 330,000. inhibition, % at 5 µM. Orexin/Hypocretin receptor type 1 (Homo sapiens), O43613;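 active = inhibition above its plate's threshold, mean inhibition of all tested compounds on the plate plus 3 SD, cut at about 37% in these data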;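 also: 0% = orexin A challenge wells and 100% = SB-334867-A antagonist wells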
# Target sequence (O43613 whole entry, looked up): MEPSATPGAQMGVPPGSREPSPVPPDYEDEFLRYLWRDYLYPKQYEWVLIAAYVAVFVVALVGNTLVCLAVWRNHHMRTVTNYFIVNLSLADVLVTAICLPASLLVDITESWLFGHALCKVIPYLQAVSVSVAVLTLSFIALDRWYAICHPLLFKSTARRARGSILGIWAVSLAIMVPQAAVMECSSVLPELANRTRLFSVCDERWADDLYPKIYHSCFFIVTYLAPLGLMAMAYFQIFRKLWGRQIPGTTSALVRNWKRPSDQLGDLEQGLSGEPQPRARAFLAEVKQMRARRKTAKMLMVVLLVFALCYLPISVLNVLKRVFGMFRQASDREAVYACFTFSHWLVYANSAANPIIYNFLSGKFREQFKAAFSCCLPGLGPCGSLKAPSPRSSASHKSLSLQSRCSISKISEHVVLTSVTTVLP
# OX1R antag-2 – antagonists of human orexin 1 receptor (OX1R) | OX1R-expressing cells, FRET antagonist read-out | Orexin/Hypocretin receptor type 1 (Homo sapiens), O43613 | hit rate 1.8% among 330,000 | inhibition, % at 6.6 µM; in the data active = inhibition mostly above about 38%, no sharp cut-off; inactive = mostly below about 40%;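 also: 0% = agonist challenge alone and 100% = reference antagonist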
# OXTR potentiate – human OXTR potentiators, primary screen, fluorescence, CHO-OTR cells, Fluo-8 calcium; Oxytocin receptor (Homo sapiens), P30559; Fluo-8 calcium fluorescence, potentiator mode; 0% = oxytocin EC15, 100% = EC100; activation, % at 3 µM; hit rate 0.061% among 320,000; AID 2445, 2010;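 active = activation above that plate's cutoff, the mean activation of tested compounds plus 3 SD, cut at about 6.6% in these data, passing the limit was not always enough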;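 also: 100% uses oxytocin at 75 nM as the full agonist control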
#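 Assay system: CHO-OTR cells, human receptor / Also added: oxytocin at about EC15, sub-maximal agonist stimulus / Dosing: single dose, 3.0 µM nominal final compound concentration / Incubation: 6 min pre-incubation, 100 s read / Technique: Fluo-8 calcium dye fluorescence / Read-out: % activation vs EC15 and EC100 oxytocin / Benchmarks: EC15 oxytocin low, 75 nM oxytocin high / Replicates: singlicate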
# V1aR counter – agonists of human V1a receptor, primary screen, counter-screen for OXTR agonist project, fluorescence, CHO-V1R cells; Vasopressin V1a receptor (Homo sapiens), P37288; Fluo-8 calcium fluorescence, agonist mode; 0% DMSO, 100% 3 nM vasopressin; activation, % at 3 µM; hit rate 0.25% among 320,000;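 active = activation above the mean activation of all tested compounds plus 3 SD, per screening run, cut at about 20% in these data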;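 also: signal is peak over basal fluorescence ratio across a 100 second FLIPR read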
# CHO parental Ca – ATP-evoked calcium signal inhibitors, parental CHO, primary screen, counter-screen for OX1R antagonist project, cell-based, fluorescence, Fluo-8 calcium dye; parental CHO-K1, ATP-induced calcium, Fluo-8 fluorescence; inhibition, % at 5.6 µM; hit rate 0.63% among 330,000; AID 463079, 2010;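 active = inhibition above that plate's mean sample inhibition plus 3 SD, cut at about 26% in these data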;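 also: 0% = ATP-challenged DMSO wells and 100% = DMSO wells without ATP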
#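 Test system: untransfected parental CHO cell line; also added: ATP stimulus; dosing: 5.6 µM, single dose; signal: calcium-sensitive Fluo-8 fluorescence; measure: percent inhibition of ATP-evoked calcium rise, normalized to controls; benchmarks: low control ATP plus DMSO, high control DMSO only; replication: one well per compound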
# OXTR ag – human OXTR agonists, primary screen, fluorescence, CHO-OTR cells, Fluo-8 calcium; Oxytocin receptor (Homo sapiens), P30559; activation, % at 3 µM; Fluo-8 calcium fluorescence; normalized: DMSO 0%, oxytocin 100%; hit rate 0.32% among 320,000;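 active = activation above the mean of all tested compounds plus 3 SD, cutoff set per screening run, cut at about 20% in these data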;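 also: peak over basal fluorescence ratio from a 100 s FLIPR kinetic read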
# The depositor's hits bear a star; / = no result given. Rows were chosen to be rich in hits. Some 2.7% of all compounds tested hit in one or more screens of this group.
SMILES,OX1R antag-1,OX1R antag-2,OXTR potentiate,V1aR counter,CHO parental Ca,OXTR ag
COc1ccccc1C(=O)NNC(=S)NC(=O)c1sc2ccccc2c1Cl,-5,6,-12,34*,-6,49*
CC(C)(C)c1ccc(OCCOc2ccc(C(C)(C)C)cc2NC=O)c(NC=O)c1,41*,29,-15,1,69*,0
COc1ccc(CCNC(=O)COc2ccc(S(=O)(=O)NC(C)C)cc2Cl)cc1OC,16,47*,-1,0,-5,1
CC(=O)c1c(C)[nH]c(C(=O)COc2cc(C)ccc2C(C)C)c1C,62*,84*,-14,9,74*,9
CC(C)c1c(C(=O)N/N=C/c2ccc(C(F)(F)F)cc2)nnn1-c1nonc1N,-27,13,-8,79*,-38,66*
COc1ccc(N2CCN(CCNC(=O)CCNS(=O)(=O)c3cccs3)CC2)cc1,-17,15,-10,1,-11,2
NS(=O)(=O)c1ccc(CCNC(=O)CSc2ccsc2[N+](=O)[O-])cc1,-13,44*,-19,-1,-18,-1
CC(=O)c1c(C)[nH]c(C(=O)Nc2ccc(C)cc2Br)c1C,-52,18,-12,1,-14,-2
CSc1ccc(S(=O)(=O)NCC(=O)OCC(=O)N2CCCC2=O)cc1[N+](=O)[O-],-4,56*,-7,0,0,1
COc1ccc2c(COC(=O)CNS(=O)(=O)c3ccccc3)cc(=O)oc2c1,-17,8,-3,0,-12,2
N#CCC(=O)N/N=C/c1cc([N+](=O)[O-])ccc1N1CCCC1,-6,21,-1,1,10,0
O=c1[nH]c(CSc2nc3ccccc3[nH]2)nc2c1cnn2-c1ccccc1,90*,106*,-18,10,52*,13
CC(=O)NCc1ccc(-c2csc(-c3cccs3)n2)cc1,-14,63*,-6,5,-9,4
COc1ccccc1C(=O)NNC(=O)C(=O)NC1CCCCC1,-10,19,7,1,-6,0
COc1ccccc1C1OC2=C(Nc3ccc([N+](=O)[O-])cc3N2)C1=O (centres undefined),-15,43*,-17,6,-10,4
C/C(=N/NC(=O)c1nnn(-c2nonc2N)c1COc1ccccc1)c1ccccc1,0,9,-7,1,-9,0
CC1=CC(=O)C(C(C)C)=C/C1=N/OC(=O)c1cccc([N+](=O)[O-])c1,-3,16,0,2,2,2
CCCOc1ccc(-c2c(C(=O)N/N=C/c3ccc(OC)cc3)nnn2-c2nonc2N)cc1,-30,10,5,3,-26,1
NS(=O)(=O)c1cccc(NC(=O)C(Cc2ccccc2)NC(=O)c2ccccc2)c1 (centres undefined),-18,24,-4,0,1,0
Cn1c(C(=O)O)c(S(=O)(=O)c2ccc(Cl)cc2)c2ccccc21,-16,-3,1,2,5,1
CC1NC(=O)c2ccccc2-n2c1nc1cc(F)ccc1c2=O (centres undefined),-14,-2,-3,0,-5,1
CC(C)Sc1nnc(SCC(=O)NCCCN2CCCC2=O)s1,3,11,-4,6,-7,8
Cc1ccccc1CS(=O)(=O)c1ncc(Cl)c(C(=O)Nc2ccc(F)cc2)n1,21,40,-10,1,26,0
Cc1cccc(NC(=O)c2ccc(N3C(=O)C4C5C=CC(C6CC56)C4C3=O)cc2)c1 (centres undefined),33,18,-18,10,46*,8
CC(O)CNc1ccc([N+](=O)[O-])cc1S(=O)(=O)N1CCOCC1 (centres undefined),3,22,-12,0,-10,-1
Cc1onc(C(=O)N2C(C)CCCC2C)c1[N+](=O)[O-] (centres undefined),-14,22,1,0,5,1

# Bioassay records (PubChem)
